# Assays:
# Thymidylate synthase [1] = target: T1, Thymidylate synthase (Homo sapiens, UniProt P04818); experiment: Inhibition of human thymidylate synthase at 40 uM concentration of 5,10-CH2-H4PteGlu5
# Outline: (§1)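 TS purified ~1350-fold (specific activity 17.4 units/mg) from human acute myeloblastic leukemia cell pellet; tritium-release assay with [5-3H]dUMP, started by enzyme addition, 45 or 60 min incubation. Ki from varying dUMP, 5,10-CH2-H4PteGlu or 5,10-CH2-H4PteGlu5 at several fixed inhibitor levels; fixed cosubstrate 28 µM dUMP or 600 µM CH2-H4PteGlu (40 µM pentaglutamate); duplicate/triplicate, repeated.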
# Target sequence in this assay (P04818 whole entry): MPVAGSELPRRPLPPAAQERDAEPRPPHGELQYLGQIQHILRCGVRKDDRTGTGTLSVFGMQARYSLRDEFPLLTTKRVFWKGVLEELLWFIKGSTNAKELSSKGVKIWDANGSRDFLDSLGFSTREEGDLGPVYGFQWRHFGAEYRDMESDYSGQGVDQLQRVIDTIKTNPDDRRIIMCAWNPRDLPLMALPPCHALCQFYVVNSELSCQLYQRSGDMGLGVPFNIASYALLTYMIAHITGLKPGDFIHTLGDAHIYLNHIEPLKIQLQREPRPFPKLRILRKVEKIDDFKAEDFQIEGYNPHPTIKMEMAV
# Thymidylate synthase [2] = target: T1, Thymidylate synthase; experiment: Inhibition of human thymidylate synthase at 600 uM concentration of 5,10-CH2-H4PteGlu; outline: as §1
# Target sequence in this assay (P04818 whole entry): as above
# Thymidylate synthase [3] = target: T1, Thymidylate synthase; experiment: Mixed inhibition of the human thymidylate synthase at 28 uM of 5,10-CH2-H4PteGlu5; outline: as §1
# Target sequence in this assay (P04818 2-313 limits assumed): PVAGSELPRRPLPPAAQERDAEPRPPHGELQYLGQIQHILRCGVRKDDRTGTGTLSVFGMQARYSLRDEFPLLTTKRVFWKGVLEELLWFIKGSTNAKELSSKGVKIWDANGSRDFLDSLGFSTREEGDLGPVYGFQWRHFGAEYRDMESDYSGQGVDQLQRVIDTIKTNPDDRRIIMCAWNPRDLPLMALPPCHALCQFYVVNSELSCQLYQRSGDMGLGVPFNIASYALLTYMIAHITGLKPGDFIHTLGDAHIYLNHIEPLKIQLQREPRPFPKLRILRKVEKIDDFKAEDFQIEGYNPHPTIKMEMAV
# Thymidylate synthase [4] = target: T1, Thymidylate synthase; experiment: Competitive inhibition of the human thymidylate synthase at 28 uM as Ki(slope) of 5,10-CH2-H4PteGlu; outline: as §1
# Target sequence in this assay (P04818 whole entry): as the sequence (P04818 whole entry) above
# Thymidylate synthase [5] = target: T1, Thymidylate synthase; experiment: Competitive inhibition of the human thymidylate synthase at 600 uM as Ki(slope) of 5,10-CH2-H4PteGlu; details: in the assay text read “28 uM dUMP” for “600 uM”; outline: as §1
# Target sequence in this assay (P04818 whole entry): as above
# Thymidylate synthase [6] = target: T1, Thymidylate synthase; experiment: Competitive inhibition of the human thymidylate synthase at 600 uM of 5,10-CH2-H4PteGlu
# Target sequence in this assay (P04818 whole entry): as above
IC50 (Thymidylate synthase [1]) [nM],IC50 (Thymidylate synthase [2]) [nM],Kii (Thymidylate synthase [3]) [µM],Kis (Thymidylate synthase [3]) [µM],Ki (Thymidylate synthase [4]) [nM],Ki (Thymidylate synthase [5]) [nM],Ki (Thymidylate synthase [6]) [nM],Compound
350,1000,0.2,1.19,230,–,–,Cc1nc(N)nc(O)c1N(CCN(C)c1ccc(C(=O)NC(CCC(=O)O)C(=O)O)cc1)Cc1cn([C@H]2C[C@H](O)[C@@H](COP(=O)(O)O)O2)c(=O)[nH]c1=O (stereo partly drawn)
200,390,0.11,0.33,–,85,27,Nc1nc(O)c2c(n1)CCC(CNc1ccc(C(=O)NC(CCC(=O)O)C(=O)O)cc1)N2Cc1cn([C@H]2C[C@H](O)[C@@H](COP(=O)(O)O)O2)c(=O)[nH]c1=O (stereo partly drawn)
1180,7300,–,–,–,–,–,Cc1nc(N)nc(O)c1N(CCNc1ccc(C(=O)NC(CCC(=O)O)C(=O)O)cc1)Cc1cn([C@H]2C[C@H](O)[C@@H](COP(=O)(O)O)O2)c(=O)[nH]c1=O (stereo partly drawn)

# — ChEMBL document CHEMBL1124003, “A pyrimidine-based "flexible" bisubstrate analogue inhibitor of human thymidylate synthase” (J Med Chem, 1988)
